Assay results of several laboratories.
Protocols differ between the studies behind these lines.
Effect on: enzyme activity
Mode: inhibitor
IGF1R: Insulin-like growth factor 1 receptor (IGF1R, Homo sapiens, UniProt P08069)
IGF1R phosphorylated: Insulin-like growth factor 1 receptor, phosphorylated (IGF1R, Homo sapiens, UniProt P08069)

Nc1nc(NC2CCCCC2)sc1C(=O)c1ccccc1
remaining activity (IGF1R; 10 µM): 80%

COc1cc(Nc2cnc(C#N)c(O[C@H](C)CN(C)C)n2)ncc1-c1cnn(C)c1
remaining activity (IGF1R; radiometric; 10 µM): 73%

O=C(Nc1cnn(-c2csc(C(=O)NC3COC3)c2)c1)Nc1ccccc1Cl
remaining activity (IGF1R; 5 µM): 95.8%

CCCOc1ccc(OC)c(F)c1C(=O)c1ccc(C(=O)N[C@@H]2CNC[C@H]2NC(=O)c2ccc3[nH]ncc3c2)cc1
remaining activity (IGF1R phosphorylated; 10 µM): 76%

Nc1nc(Nc2ccccc2)sc1C(=O)c1c(F)cccc1F
remaining activity (IGF1R; 10 µM): 80%

CC(C)(C)c1nc2c(s1)c1nc(N)ncc1c1ccc(NS(=O)(=O)c3c(F)cccc3F)c(F)c12
remaining activity (IGF1R; radiometric; 1 µM): 100%

Oc1cccc(-c2nc(N3CCOCC3)c3oc4ncccc4c3n2)c1
remaining activity (IGF1R; 10 µM): 54%

CCN(CC)CCNC(=O)c1c(C)[nH]c(/C=C2\C(=O)Nc3ccc(F)cc32)c1C
remaining activity (IGF1R; 1 µM): 67%

CCN(CC)c1ccc(C2=NNC(=O)CC2C)cc1[N+](=O)[O-] (stereo not shown)
remaining activity (IGF1R; 10 µM): 86%

Cc1[nH]c(/C=C2\C(=O)Nc3ccc(F)cc32)c(C)c1C(=O)N[C@H]1CCN(C(=O)N(C)C)C1
remaining activity (IGF1R; 1 µM): 106%

COc1cc(Cl)c(C(=O)N[C@@H](CN[C@H]2CC[C@@H](N)CC2)Cc2ccc(C#N)cc2)cc1-c1ccc(CN[C@H](C)c2ccc(C)cc2)o1
remaining activity (IGF1R phosphorylated; 1 µM): 117%

Cn1c(=O)n(-c2ccc(C(C)(C)C#N)cc2)c2c3cc(-c4cnc5ccccc5c4)ccc3ncc21
remaining activity (IGF1R; 10 µM): 72%

Cc1cnc(NC2CCOCC2)nc1-n1cnc(C(=O)NC(CN)c2cc(F)cc(Cl)c2)c1 (stereo not shown)
remaining activity (IGF1R phosphorylated; radiometric; 1 µM): 108%
